Experimental data taken from ChEMBL document CHEMBL1135409, “Structure-activity relationships of a novel class of endothelin-A receptor antagonists and discovery of potent and selective receptor antagonist, 2-(benzo[1,3]dioxol-5-yl)-6-isopropyloxy-4-(4-methoxyphenyl)-2H-chromene-3-carboxylic acid (S-1255). 1. Study on structure-activity relationships and …” (J Med Chem, 2002).

How the values were obtained:
[1] = biological target: T1, Endothelin receptor type B (Homo sapiens, UniProt P24530); assay: Binding affinity at human Endothelin B receptor
T1 sequence (P24530 whole entry): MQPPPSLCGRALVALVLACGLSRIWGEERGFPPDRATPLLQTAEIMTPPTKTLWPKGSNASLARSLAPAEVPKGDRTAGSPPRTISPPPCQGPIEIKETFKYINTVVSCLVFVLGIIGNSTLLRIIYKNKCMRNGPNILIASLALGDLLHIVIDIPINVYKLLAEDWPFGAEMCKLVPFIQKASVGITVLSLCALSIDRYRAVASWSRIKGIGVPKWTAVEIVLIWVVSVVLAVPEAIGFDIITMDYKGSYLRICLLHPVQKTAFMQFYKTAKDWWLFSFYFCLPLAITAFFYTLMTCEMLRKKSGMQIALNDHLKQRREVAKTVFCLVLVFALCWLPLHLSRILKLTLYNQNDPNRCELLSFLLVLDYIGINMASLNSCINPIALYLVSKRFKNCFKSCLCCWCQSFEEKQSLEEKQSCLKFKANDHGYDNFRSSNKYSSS
In short: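 Membranes from CHO cells expressing human ETB receptor were incubated with [125I]ET-3 (25 pM as added) and the test compound at various concentrations for 60 min at 37 °C. Buffer was HEPES (20 mM)-buffered Hank's solution with protease inhibitors. Samples were filtered on PEI-presoaked glass-fibre filters, washed with 50 mM Tris-HCl pH 7.4 and counted. Nonspecific binding was taken with 0.1 µM ET-3.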

Endothelin-1 receptor [2] = biological target: T2, Endothelin-1 receptor (Rattus norvegicus, UniProt P26684); assay: Binding affinity for endothelin A receptor by inhibition of [125I]ET1 binding in rat aorta smooth muscle cells; format: tissue-based
T2 sequence (P26684 whole entry): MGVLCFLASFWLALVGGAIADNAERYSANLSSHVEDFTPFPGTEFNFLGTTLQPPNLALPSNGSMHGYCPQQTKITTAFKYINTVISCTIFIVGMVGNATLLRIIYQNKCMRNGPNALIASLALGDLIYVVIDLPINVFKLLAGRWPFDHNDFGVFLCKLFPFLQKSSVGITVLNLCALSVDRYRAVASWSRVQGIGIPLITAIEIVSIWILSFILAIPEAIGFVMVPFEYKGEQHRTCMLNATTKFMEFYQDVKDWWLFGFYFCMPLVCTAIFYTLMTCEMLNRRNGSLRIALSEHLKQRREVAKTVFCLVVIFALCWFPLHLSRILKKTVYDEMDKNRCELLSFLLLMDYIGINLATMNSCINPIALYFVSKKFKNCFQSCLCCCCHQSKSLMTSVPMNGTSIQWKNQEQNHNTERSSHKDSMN

Endothelin-1 receptor [3] = biological target: T3, Endothelin-1 receptor (Homo sapiens, UniProt P25101); assay: Binding affinity at human Endothelin A receptor
T3 sequence (P25101 whole entry): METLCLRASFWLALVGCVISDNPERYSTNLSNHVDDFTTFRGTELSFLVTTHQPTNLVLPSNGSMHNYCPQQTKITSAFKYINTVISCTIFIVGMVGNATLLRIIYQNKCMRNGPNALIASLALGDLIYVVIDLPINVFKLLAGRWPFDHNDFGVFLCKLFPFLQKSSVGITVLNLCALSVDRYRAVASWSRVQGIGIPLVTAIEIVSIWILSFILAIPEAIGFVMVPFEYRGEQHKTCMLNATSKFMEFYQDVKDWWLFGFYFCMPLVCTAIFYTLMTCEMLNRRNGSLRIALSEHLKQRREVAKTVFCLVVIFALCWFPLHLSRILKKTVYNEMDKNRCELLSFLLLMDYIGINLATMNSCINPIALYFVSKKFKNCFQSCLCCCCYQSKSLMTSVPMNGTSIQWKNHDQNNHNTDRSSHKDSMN
In short: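 Membranes from CHO cells expressing human ETA receptor were incubated with [125I]ET-1 and the test compound at various concentrations for 60 min at 37 °C. Buffer was Hank's solution with 20 mM HEPES and protease inhibitors. Bound ligand was collected on PEI-presoaked glass-fibre filters and washed with 50 mM Tris-HCl pH 7.4, then counted.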

[4] = biological target: T4, Endothelin receptor type B (Sus scrofa, UniProt P35463); assay: Binding affinity to endothelin B receptor measured by inhibition of [125I]ET-3 binding recombinant pig ET-B receptor expressed in COS-7 cells; format: cell-based
T4 sequence (P35463 whole entry): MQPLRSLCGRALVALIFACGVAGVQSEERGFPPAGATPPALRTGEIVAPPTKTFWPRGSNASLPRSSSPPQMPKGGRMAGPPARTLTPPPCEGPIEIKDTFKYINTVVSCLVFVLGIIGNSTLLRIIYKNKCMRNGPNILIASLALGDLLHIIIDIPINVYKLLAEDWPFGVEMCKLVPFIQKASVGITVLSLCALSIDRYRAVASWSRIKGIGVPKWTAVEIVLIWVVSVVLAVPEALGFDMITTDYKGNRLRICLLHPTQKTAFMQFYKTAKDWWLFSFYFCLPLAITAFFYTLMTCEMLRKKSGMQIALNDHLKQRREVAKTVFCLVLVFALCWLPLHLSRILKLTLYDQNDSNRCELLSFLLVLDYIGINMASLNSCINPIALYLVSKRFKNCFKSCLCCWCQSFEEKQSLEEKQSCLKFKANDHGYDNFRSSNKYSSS
In short: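 COS cells transfected with porcine ETB cDNA, in Hank's solution with 20 mM HEPES and protease inhibitors. Stopped by filtration on GF/C filters presoaked in 1% polyethylenimine, washed with 50 mM Tris-HCl pH 7.4, then counted. Nonspecific binding taken with 0.1 μM ET-3.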

[5] = Ratio of inhibitory concentrations at ET-B receptor relative to that of ET-A receptor

SMILES | IC50 [1] [nM] | IC50 (Endothelin-1 receptor [2]) [nM] | IC50 (Endothelin-1 receptor [3]) [nM] | IC50 [4] [nM] | Ratio [5]
COC1=C(C(=O)O)[C@@H](c2ccc3c(c2)OCO3)Oc2ccc(OC(C)C)cc21 | – | 5.2 | – | 3500 | 670
COc1ccc(C2=C(C(=O)O)C(c3ccc4c(c3)OCO4)Oc3ccc(OCc4ccccc4)cc32)cc1 (stereo unspecified) | – | 62 | – | 790 | 13
CCCOc1cccc2c1C(c1ccc(OC)cc1)=C(C(=O)O)C(c1ccc3c(c1)OCO3)O2 (stereo unspecified) | – | 1200 | – | 1800 | 1.5
CC(C)Oc1ccc2c(c1)C=C(C(=O)O)C(c1ccc3c(c1)OCO3)O2 (stereo unspecified) | – | 330 | – | 52000 | 160
COc1ccc(C2=C(C(=O)O)C(c3ccc4c(c3)OCO4)Oc3ccccc32)cc1 (stereo unspecified) | – | 86 | – | 1400 | 16

Compounds with a lower IC50 (Endothelin-1 receptor [2]), results first:

IC50 [1] [nM] | IC50 (Endothelin-1 receptor [2]) [nM] | IC50 (Endothelin-1 receptor [3]) [nM] | IC50 [4] [nM] | Ratio [5] | SMILES
200 | 0.19 | 0.45 | 120 | – | COc1ccc(C2=C(C(=O)O)[C@@H](c3ccc4c(c3)OCO4)Oc3ccc(OC(C)C)cc32)cc1
– | 0.42 | – | 400 | 950 | CCCCC1=C(C(=O)O)[C@@H](c2ccc3c(c2)OCO3)Oc2ccc(OC(C)C)cc21
– | 2.8 | – | 170 | 61 | COc1ccc(C2=C(C(=O)O)C(c3ccc4c(c3)OCO4)Oc3ccc(OC(C)CO)cc32)cc1 (stereo unspecified)
– | 4.2 | – | 1600 | 380 | CCCCOC1=C(C(=O)O)C(c2ccc3c(c2)OCO3)Oc2ccc(OCC)cc21 (stereo unspecified)
– | 3 | – | 470 | 160 | CCCCOC1=C(C(=O)O)C(c2ccc3c(c2)OCO3)Oc2ccc(OCCCC)cc21 (stereo unspecified)
